# Measurements taken from ChEMBL document CHEMBL1153447, “Synthesis, cytotoxic and combined cDDP activity of new stable curcumin derivatives” (Bioorg Med Chem, 2009).
# Tests used:
# 2008 [1] = test: Cytotoxicity against cisplatin-sensitive human 2008 cells after 72 hrs by crystal violet dye assay; format: functional, cell-based; conditions: Homo sapiens, 2008, 72 h
# Method in brief: (§1)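 2008 ovarian carcinoma cells or the cisplatin-resistant C13* subline, grown in RPMI 1640 with 10% heat-inactivated FBS and gentamycin, 5% CO2, 37 °C, mycoplasma-negative. Seeded 4 × 10^4 cells/well, exposed 24 h later to compound for 3 days. Crystal violet stain solubilized in acidic isopropanol, absorbance read at 540 nm versus untreated controls. IC50 taken from dose–response curves. Mean of three experiments run in duplicate.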
# 2008 [2] = test: Cytotoxicity against cisplatin-sensitive human 2008 cells at 750 uM after 72 hrs by crystal violet dye assay; format: functional; method in brief: as §1
# [3] = Cytotoxicity against cisplatin-resistant human C13 cells at 750 uM after 72 hrs by crystal violet dye assay; format: functional; method in brief: as §1
# [4] = Cytotoxicity against african green monkey Vero cells assessed as cell survival at 750 uM after 72 hrs by crystal violet dye assay; format: cell-based; conditions: chlorocebus sabaeus, read-out: Activity
# Method in brief: (§2)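 Vero cells (African green monkey kidney) grown in MEM with 10% heat-inactivated fetal calf serum, penicillin G and streptomycin, 5% CO2, 37 °C. Seeded 4 × 10^4 cells/well, exposed 24 h later to compound for 3 days. Methanol-fixed, crystal violet-stained, dye solubilized in acidic isopropanol, absorbance read at 540 nm. Cytotoxicity is calculated against untreated controls. Mean of three experiments run in duplicate.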
# 2008 [5] = test: Resistant factor, ratio of IC50 for cisplatin-resistant human C13 cells to IC50 for cisplatin-sensitive human 2008 cells; format: functional
# Method in brief: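 RF^I is the IC50 in C13* cells divided by the IC50 in parental 2008 cells. Both IC50s come from a 3-day crystal violet dose–response assay, read at 540 nm.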
# [6] = Cytotoxicity against cisplatin-resistant human C13 cells after 72 hrs by crystal violet dye assay; format: functional, cell-based; conditions: C13, 72 h; method in brief: as §1
# [7] = Cytotoxicity against african green monkey Vero cells assessed as inhibition of growth at 750 uM after 72 hrs by crystal violet dye assay; format: cell-based; conditions: chlorocebus sabaeus, read-out: Activity; method in brief: as §2
# Vero [8] = test: Cytotoxicity against african green monkey Vero cells after 72 hrs by crystal violet dye assay; format: cell-based; conditions: Chlorocebus sabaeus; method in brief: as §2
# Vero [9] = test: Resistance factor, ratio of IC50 for african green monkey Vero cells to IC50 for cisplatin-resistant human C13 cells
# Method in brief: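 RF^II is the IC50 in Vero cells divided by the IC50 in C13* cells. Each IC50 comes from a 3-day crystal violet dose–response assay, read at 540 nm.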
# 2008 [10] = test: Cytotoxicity against cisplatin-sensitive human 2008 cells at 10 uM after 72 hrs by crystal violet dye assay; format: functional; method in brief: as §1
# [11] = Cytotoxicity against cisplatin-resistant human C13 cells at 10 uM after 72 hrs by crystal violet dye assay; format: functional; method in brief: as §1
# Vero [12] = test: Cytotoxicity against african green monkey Vero cells at 5 uM after 72 hrs by crystal violet dye assay; format: cell-based; conditions: chlorocebus sabaeus; method in brief: as §2
# Vero [13] = test: Cytotoxicity against african green monkey Vero cells at 10 uM after 72 hrs by crystal violet dye assay; format: cell-based; conditions: chlorocebus sabaeus; method in brief: as §2
structure (smiles),measurement,setting,value
O=C(/C=C/c1ccc(O[C@@H]2O[C@H](CO)[C@@H](O)[C@H](O)[C@H]2O)c(O)c1)CC(=O)/C=C/c1ccc(O[C@@H]2O[C@H](CO)[C@@H](O)[C@H](O)[C@H]2O)c(O)c1,IC50,2008 [1],480 µM
same,Activity,2008 [2],70%
same,Activity,[3],15%
same,"viability at 72 h, 750 µM",[4],80%
same,Ratio IC50,2008 [5],>2
COc1cc(/C=C/C(=O)CC(=O)/C=C/c2ccc(O[C@@H]3O[C@H](CO)[C@@H](O)[C@H](O)[C@H]3O)c(OC)c2)ccc1O[C@@H]1O[C@H](CO)[C@@H](O)[C@H](O)[C@H]1O,IC50,[6],840 µM
same,IC50,2008 [1],220 µM
same,"inhibition at 72 h, 750 µM",[7],20%
same,Ratio IC50,2008 [5],3.8
O=C(/C=C/c1ccc(O[C@@H]2O[C@H](CO)[C@@H](O)[C@H](O)[C@H]2O)cc1)CC(=O)/C=C/c1ccc(O[C@@H]2O[C@H](CO)[C@@H](O)[C@H](O)[C@H]2O)cc1,IC50,[6],83 µM
same,IC50,2008 [1],22 µM
same,IC50,Vero [8],330 µM
same,Ratio IC50,Vero [9],3.97
same,Ratio IC50,2008 [5],3.8
COc1cc(/C=C/C(=O)CC(=O)/C=C/c2ccc(O)c(OC)c2)ccc1O [CURCUMIN],IC50,[6],17 µM
same,IC50,2008 [1],5 µM
same,IC50,Vero [8],22 µM
same,Ratio IC50,Vero [9],1.3
same,Activity,2008 [10],90%
same,Activity,[11],45%
same,Activity,Vero [12],10%
same,Activity,Vero [13],25%
same,Ratio IC50,2008 [5],3.4
